Reference: ChEMBL document CHEMBL2169847, “New tricks for an old natural product: discovery of highly potent evodiamine derivatives as novel antitumor agents by systemic structure-activity relationship analysis and biological evaluations” (J Med Chem, 2012)
Activity calls are given as the source filed them. The calls are words filed in the database; no cut-off is given here.

Tests used:
HL-60 = assay: Cytotoxicity against human HL60 cells incubated for 72 hrs by MTT assay; format: functional; details: HL-60, 72 h
Method in brief: (§1)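 MTT assay. Cells seeded at 5 × 10³/well and grown 24 h at 37 °C, 5% CO₂. Compounds added at several concentrations in triplicate wells, with 0.1% DMSO control, for 72 h. MTT then added for 4 h, formazan dissolved in DMSO, and absorbance read at 570 nm. GI₅₀ by Logit method; three experiments.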

Mus musculus [1] = assay: Toxicity in BALB/C nude mouse xenografted with human A549 cells assessed as reduction in body weight at 2 mg/kg, ip administered as a single dose on 17th day and measured on 30 to 33 days post implantation; format: organism-based; set-up: dose 2 mg/kg, route intraperitoneal; details: in vivo
Method in brief: (§2)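 Cells implanted subcutaneously in right axilla of nude mice; dosing began at tumor volume about 100−300 mm³ (day 17). Randomized, six mice per treatment group and eight controls; ip injection. Tumor volume by caliper, TV = 1/2 × a × b², with body weight every 4 days. Mice sacrificed day 30−33 and tumors removed. Mean SEM, Student's t test versus control.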

[2] = target: DNA topoisomerase 2-alpha (Homo sapiens) (UniProt P11388); assay: Inhibition of human Top2alpha assessed as suppression of supercoiled pBR322 DNA relaxation at 50 uM incubated for 30 mins by electrophoresis method
Chain of DNA topoisomerase 2-alpha (Homo sapiens) (P11388 whole entry): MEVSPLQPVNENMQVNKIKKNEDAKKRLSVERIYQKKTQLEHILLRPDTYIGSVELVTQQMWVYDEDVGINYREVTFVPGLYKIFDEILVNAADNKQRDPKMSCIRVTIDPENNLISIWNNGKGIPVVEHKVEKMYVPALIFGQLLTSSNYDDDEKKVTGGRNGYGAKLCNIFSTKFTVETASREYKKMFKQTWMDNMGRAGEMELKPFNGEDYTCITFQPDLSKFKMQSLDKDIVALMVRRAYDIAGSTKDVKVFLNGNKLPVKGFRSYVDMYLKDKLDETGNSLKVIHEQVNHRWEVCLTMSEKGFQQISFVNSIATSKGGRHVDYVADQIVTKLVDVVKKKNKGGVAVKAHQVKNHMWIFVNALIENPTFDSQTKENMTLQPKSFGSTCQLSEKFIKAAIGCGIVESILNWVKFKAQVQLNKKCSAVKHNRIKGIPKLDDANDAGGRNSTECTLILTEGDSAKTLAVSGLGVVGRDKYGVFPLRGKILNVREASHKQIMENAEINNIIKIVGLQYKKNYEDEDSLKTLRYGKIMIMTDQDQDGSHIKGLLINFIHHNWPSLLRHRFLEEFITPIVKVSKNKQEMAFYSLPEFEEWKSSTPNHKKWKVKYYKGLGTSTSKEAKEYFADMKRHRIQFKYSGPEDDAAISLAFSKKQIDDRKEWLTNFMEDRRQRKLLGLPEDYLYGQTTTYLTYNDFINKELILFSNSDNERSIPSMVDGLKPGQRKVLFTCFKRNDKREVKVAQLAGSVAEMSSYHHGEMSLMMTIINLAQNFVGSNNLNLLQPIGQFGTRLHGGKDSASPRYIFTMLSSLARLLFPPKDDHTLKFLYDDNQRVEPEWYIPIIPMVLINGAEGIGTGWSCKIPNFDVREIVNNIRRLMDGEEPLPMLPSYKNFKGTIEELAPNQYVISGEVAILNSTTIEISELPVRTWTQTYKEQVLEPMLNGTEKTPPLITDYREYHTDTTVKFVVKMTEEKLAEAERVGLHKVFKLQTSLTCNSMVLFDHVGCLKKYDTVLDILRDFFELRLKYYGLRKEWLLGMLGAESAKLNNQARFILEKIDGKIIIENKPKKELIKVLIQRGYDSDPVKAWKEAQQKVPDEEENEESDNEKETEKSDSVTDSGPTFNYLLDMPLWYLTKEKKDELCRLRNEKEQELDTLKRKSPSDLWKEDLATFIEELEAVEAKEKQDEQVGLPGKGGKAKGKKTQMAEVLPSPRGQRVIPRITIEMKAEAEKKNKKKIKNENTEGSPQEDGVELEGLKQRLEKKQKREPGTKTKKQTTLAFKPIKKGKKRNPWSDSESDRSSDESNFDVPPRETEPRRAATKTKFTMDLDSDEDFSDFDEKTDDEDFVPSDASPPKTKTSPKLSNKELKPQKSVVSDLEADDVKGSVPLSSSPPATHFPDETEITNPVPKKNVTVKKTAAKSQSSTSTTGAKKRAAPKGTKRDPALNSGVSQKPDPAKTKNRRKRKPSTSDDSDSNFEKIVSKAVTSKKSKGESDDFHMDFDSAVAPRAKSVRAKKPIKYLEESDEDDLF

MDA-MB-435 = assay: Cytotoxicity against human MDA-MB-435 cells incubated for 72 hrs by MTT assay; format: functional; details: MDA-MB-435, 72 h; method in brief: as §1
A549 [3] = assay: Antitumor activity against human A549 cells xenografted in BALB/C nude mouse assessed as tumor growth inhibition at 2 mg/kg, ip administered as a single dose on 17th day post implantation and measured on 30 to 33 days post implantation; format: functional, organism-based; set-up: dose 2 mg/kg; method in brief: as §2
HepG2 = assay: Cytotoxicity against human HepG2 cells incubated for 72 hrs by MTT assay; format: functional; details: HepG2, 72 h; method in brief: as §1
U2OS = assay: Cytotoxicity against human U2OS cells incubated for 72 hrs by MTT assay; format: functional; method in brief: as §1
SAOS-2 = assay: Cytotoxicity against human Saos2 cells incubated for 72 hrs by MTT assay; format: functional; details: SAOS-2, 72 h; method in brief: as §1
HCT-116 [4] = assay: Cytotoxicity against human HCT116 cells incubated for 72 hrs by MTT assay; format: functional; details: HCT-116, 72 h; method in brief: as §1
A549 [5] = assay: Cytotoxicity against human A549 cells incubated for 72 hrs by MTT assay; format: functional; details: A549, 72 h; method in brief: as §1
PC-3 = assay: Cytotoxicity against human PC3 cells incubated for 72 hrs by MTT assay; format: functional; details: PC-3, 72 h; method in brief: as §1
[6] = target: T1, DNA topoisomerase 1 (Homo sapiens) (UniProt P11387); assay: Inhibition of Top1 assessed as suppression of supercoiled pBR322 DNA relaxation measuring appearance of short DNA fragments at 100 uM incubated for 15 mins by electrophoresis method
T1 sequence (whole entry): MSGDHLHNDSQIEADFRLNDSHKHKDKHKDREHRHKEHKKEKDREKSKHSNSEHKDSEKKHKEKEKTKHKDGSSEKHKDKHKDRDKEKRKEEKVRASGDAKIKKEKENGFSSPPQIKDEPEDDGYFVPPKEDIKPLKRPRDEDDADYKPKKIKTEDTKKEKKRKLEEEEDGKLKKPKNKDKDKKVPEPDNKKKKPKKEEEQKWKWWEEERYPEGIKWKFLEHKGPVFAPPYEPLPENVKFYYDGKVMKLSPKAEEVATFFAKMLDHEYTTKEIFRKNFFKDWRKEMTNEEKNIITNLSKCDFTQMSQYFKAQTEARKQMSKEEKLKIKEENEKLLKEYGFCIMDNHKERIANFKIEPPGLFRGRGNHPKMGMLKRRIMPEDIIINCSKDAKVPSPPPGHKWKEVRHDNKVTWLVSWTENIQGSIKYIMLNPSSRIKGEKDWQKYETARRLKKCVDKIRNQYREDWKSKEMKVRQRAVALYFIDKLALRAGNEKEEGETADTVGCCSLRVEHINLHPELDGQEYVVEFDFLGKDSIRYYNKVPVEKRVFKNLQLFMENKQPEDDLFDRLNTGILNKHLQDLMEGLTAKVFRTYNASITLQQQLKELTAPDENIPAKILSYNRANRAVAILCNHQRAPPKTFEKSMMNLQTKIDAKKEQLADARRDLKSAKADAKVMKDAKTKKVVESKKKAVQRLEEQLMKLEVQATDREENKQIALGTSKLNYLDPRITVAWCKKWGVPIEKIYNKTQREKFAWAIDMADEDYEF

HCT-116 [7] = assay: Antitumor activity against human HCT116 cells xenografted in BALB/C nude mouse assessed as tumor growth inhibition at 2 mg/kg, ip administered as a single dose on 17th day and measured on 30 to 33 days post implantation; format: functional, organism-based; set-up: dose 2 mg/kg; method in brief: as §2
Mus musculus [8] = assay: Toxicity in BALB/C nude mouse xenografted with human HCT116 cells assessed as reduction in body weight at 2 mg/kg, ip administered as a single dose on 17th day and measured on 30 to 33 days post implantation; format: organism-based, HCT-116; set-up: dose 2 mg/kg, route intraperitoneal; details: in vivo; method in brief: as §2
PANC-1 = assay: Cytotoxicity against human PANC1 cells incubated for 72 hrs by MTT assay; format: functional; details: PANC-1, 72 h; method in brief: as §1
Nucleic Acid [9] = assay: Binding affinity at calf thymus DNA at 50 uM after 20 mins by UV/vis absorbance titration based assay; format: nucleic-acid assay; details: Bos taurus
Method in brief: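 ct-DNA in DPBS pH 7.4, concentration set by A260 (13200 M⁻¹/cm per bp). Compounds at 50 μM in DPBS with 1% DMSO, with or without ct-DNA 0−100 μM. After 20 min equilibration at room temperature, absorption spectra recorded over 220−400 nm in a microplate reader. Hypochromic or bathochromic shifts taken as the sign of binding.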

A549 [10] = assay: Induction of apoptosis in human A549 cells at 5 uM incubated for 48 hrs by flow cytometry (reference value: 0.43%); format: functional
A549 [11] = assay: Antitumor activity against human A549 cells xenografted in BALB/C nude mouse assessed as tumor growth inhibition at 1 mg/kg, ip for 13 days measured on 30 to 33 days post implantation; format: functional, organism-based; set-up: dose 1 mg/kg; method in brief: as §2
A549 [12] = assay: Induction of apoptosis in human A549 cells assessed as change in cell morphology at 5 uM incubated for 48 hrs by immunostaining based light microscopy; format: functional
Method in brief: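 A549 cells exposed to 5 μM compound, or DMSO, for 48 h. Morphology judged under a light microscope.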

[13] = target: T1, DNA topoisomerase 1 (Homo sapiens); assay: Inhibition of Top1 assessed as stabilization of Top1-pUC19 DNA cleavage complex measuring increase of nicked DNA at 100 uM incubated for 15 mins by electrophoresis method
[14] = target: DNA topoisomerase 2-alpha (Homo sapiens) (UniProt P11388); assay: Inhibition of human Top2alpha assessed as stabilization of Top2-pBr322 DNA cleavage complex measuring linear DNA formation at 100 uM incubated for 20 mins by electrophoresis method
Method in brief: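 Top2α drug screening kit with 8 units hTop2α and pBR322 plasmid. After reaction, proteinase K (200 μg/mL final) 20 min at 50 °C. Electrophoresis in TAE with 0.5 μg/mL ethidium bromide to resolve nicked, linear, relaxed and supercoiled forms.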

Mus musculus [15] = assay: Toxicity in BALB/C nude mouse xenografted with human A549 cells assessed as reduction in body weight at 1 mg/kg, ip for 13 days measured on 30 to 33 days post implantation; format: organism-based; set-up: dose 1 mg/kg, route intraperitoneal; details: in vivo; method in brief: as §2
Nucleic Acid [16] = assay: Induction of DNA intercalation in Escherichia coli pBR322 DNA assessed as induction of supercoiled DNA at 100 uM incubated for 15 mins by electrophoresis based Top1 unwinding assay; format: nucleic-acid assay
Nucleic Acid [17] = assay: Binding affinity at calf thymus DNA minor groove assessed as displacement of Hoechst 33258 dye incubated for 20 mins by microplate reader based assay; format: nucleic-acid assay; details: Bos taurus
[18] = target: T1, DNA topoisomerase 1 (Homo sapiens); assay: Inhibition of Top1 assessed as suppression of supercoiled pBR322 DNA relaxation measuring appearance of short DNA fragments at 50 uM incubated for 15 mins by electrophoresis method
ZR-75-30 = assay: Cytotoxicity against human ZR75-30 cells incubated for 72 hrs by MTT assay; format: functional; details: ZR-75-30, 72 h; method in brief: as §1
[19] = Cytotoxicity against human KYSE-150 cells incubated for 72 hrs by MTT assay; format: functional; details: KYSE-150, 72 h; method in brief: as §1
CNE = assay: Cytotoxicity against human CNE cells incubated for 72 hrs by MTT assay; format: functional; method in brief: as §1

Row | SMILES | inhibition [2] | GI50 (MDA-MB-435) [nM] | GI50 (HCT-116 [4]) [nM] | GI50 (A549 [5]) [nM] | inhibition [6] | TGI (HCT-116 [7]) | Activity (Mus musculus [8]) | other results
1 | CN1c2ccc(F)cc2C(=O)N2CCc3c([nH]c4ccc(O)cc34)C21 (stereo not given) | Active | < 3 | < 3 | < 3 | Active | Active | Non-toxic | GI50 (HL-60): < 3 nM; Activity (Mus musculus [1]): Non-toxic; TGI (A549 [3]): inactive; GI50 (HepG2): 23800 nM; GI50 (U2OS): > 296000 nM; GI50 (SAOS-2): > 296000 nM; GI50 (PC-3): 92300 nM; GI50 (PANC-1): < 3 nM
2 | CN1c2ccccc2C(=O)N2CCc3c([nH]c4ccc(O)cc34)C21 (stereo not given) | Active | < 3 | < 3 | < 3 | Active | Active | Non-toxic | Activity (Nucleic Acid [9]): inactive; Activity (A549 [10]): 13.07%; TGI (A549 [11]): Active; Activity (A549 [12]): Active; inhibition [13]: Active; inhibition [14]: inactive; Activity (Mus musculus [15]): Non-toxic; Activity (Nucleic Acid [16]): inactive; Activity (Nucleic Acid [17]): inactive
3 | CN1c2cccc(O)c2C(=O)N2CCc3c([nH]c4ccccc34)C21 (stereo not given) | Active | 240 | 2140 | 62400 | Active | – | – | –
4 | CN1c2ccc(Cl)cc2C(=O)N2CCc3c([nH]c4ccc(O)cc34)C21 (stereo not given) | Active | 5 | 5 | 120 | Active | Active | Toxic | inhibition [18]: Active
5 | CN1c2ccc(O)cc2C(=O)N2CCc3c([nH]c4ccccc34)C21 (stereo not given) | inactive | < 3 | 13 | > 200000 | Active | – | – | –
6 | COc1ccc2[nH]c3c(c2c1)CCN1C(=O)c2cc(N)ccc2N(C)C31 (stereo not given) | Active | 12000 | 6600 | 62000 | – | – | – | –
7 | CN1c2ccc(F)cc2C(=O)N2CCc3c([nH]c4ccc(O)cc34)[C@H]21 | – | – | 3.6 | 3.7 | – | – | – | GI50 (ZR-75-30): 3 nM; GI50 [19]: 3 nM; GI50 (CNE): 8110 nM
8 | COc1cc([C@@H]2c3cc4c(cc3[C@@H](O[C@@H]3O[C@@H]5CO[C@@H](C)O[C@H]5[C@H](O)[C@H]3O)[C@H]3COC(=O)[C@H]23)OCO4)cc(OC)c1O | Active | – | – | – | – | – | – | inhibition [14]: Active
